Data on eleven compounds can be found in ChEMBL document CHEMBL2040768, “Synthesis, antimicrobial and cytotoxic activities of sulfone linked bis heterocycles” (Eur J Med Chem, 2012).

Activity calls are given as the source filed them. No cut-off for these calls is given here.

The subject of test [1] is Pseudomonas aeruginosa. The test can be described thus: Antibacterial activity against Pseudomonas aeruginosa at 50 ug/ml after 24 hrs by agar well diffusion method. The format is functional. The note with it: for zone of inhibition at 50 µg/mL: read-out: DIZ. The procedure, abridged: (§1)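 Agar well diffusion. Nutrient plates swabbed with 24 h broth culture of the bacterium; 6 mm wells bored and loaded with DMSO solutions of compound (wells at 50 and 100 per well). Chloramphenicol positive control, DMSO negative control. Plates held 37 °C, 24 h; inhibition zone diameter (mm) measured, mean of duplicates.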
Background: Agar diffusion results depend on both activity and mobility in agar.

The test system of test [2] is Bacillus subtilis. Nature of the test: Antibacterial activity against Bacillus subtilis at 100 ug/ml after 24 hrs by agar well diffusion method. The format is functional. The note with it: for zone of inhibition at 100 µg/mL: read-out: DIZ. In outline:
as §1

Test [3] has as its system Bacillus subtilis. Nature of the test: Antibacterial activity against Bacillus subtilis at 50 ug/ml after 24 hrs by agar well diffusion method. The format is functional. The following applies: for zone of inhibition at 50 µg/mL: read-out: DIZ. In outline: as §1
Test [4] has as its system Aspergillus niger. The test can be described thus: Antifungal activity against Aspergillus niger at 50 ug/ml after 48 hrs by agar well diffusion method. The format is functional. The following applies: for zone of inhibition at 50 µg/mL: read-out: DIZ. In outline:
(§2)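 Fungal agar well diffusion. Plates swabbed with fungal culture, 6 mm wells filled with DMSO solutions of compound (50 and 100 per well). Ketoconazole positive and DMSO negative controls. Plates incubated 28 °C for 48 h; zone of inhibition diameter (mm) read, average of duplicates.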

The test system of test [5] is Penicillium chrysogenum. The test can be described thus: Antifungal activity against Penicillium chrysogenum at 50 ug/ml after 48 hrs by agar well diffusion method. Type of test: functional. The note with it: for zone of inhibition at 50 µg/mL: read-out: DIZ. In outline:
as §2

The subject of test [6] is Penicillium chrysogenum. The test can be described thus: Antifungal activity against Penicillium chrysogenum at 100 ug/ml after 48 hrs by agar well diffusion method. The format is functional. The following applies: for zone of inhibition at 100 µg/mL: read-out: DIZ. In outline:
as §2

The test system of test [7] is Klebsiella pneumoniae. The test can be described thus: Antibacterial activity against Klebsiella pneumoniae at 50 ug/ml after 24 hrs by agar well diffusion method. Type of test: functional. The following applies: for zone of inhibition at 50 µg/mL: read-out: DIZ. In outline:
as §1

The subject of test [8] is Staphylococcus aureus. Nature of the test: Antibacterial activity against Staphylococcus aureus at 100 ug/ml after 24 hrs by agar well diffusion method. Type of test: functional. The following applies: for zone of inhibition at 100 µg/mL: read-out: DIZ. The procedure, abridged:
as §1

Test [9] deals with Staphylococcus aureus. The test can be described thus: Antibacterial activity against Staphylococcus aureus at 50 ug/ml after 24 hrs by agar well diffusion method. The format is functional. The note with it: for zone of inhibition at 50 µg/mL: read-out: DIZ. In outline: as §1
The subject of test [10] is Klebsiella pneumoniae. Nature of the test: Antibacterial activity against Klebsiella pneumoniae at 100 ug/ml after 24 hrs by agar well diffusion method. Type of test: functional. The following applies: for zone of inhibition at 100 µg/mL: read-out: DIZ. In outline: as §1
Test [11] concerns A549. The test can be described thus: Cytotoxicity against human A549 cells up to 0.2 mM after 72 hrs by MTT assay.
Test [12] deals with Aspergillus niger. Nature of the test: Antifungal activity against Aspergillus niger at 100 ug/ml after 48 hrs by agar well diffusion method. Type of test: functional. The note with it: for zone of inhibition at 100 µg/mL: read-out: DIZ. In outline:
as §2

The test system of test [13] is Pseudomonas aeruginosa. The test can be described thus: Antibacterial activity against Pseudomonas aeruginosa at 100 ug/ml after 24 hrs by agar well diffusion method. The note with it: for zone of inhibition at 100 µg/mL: read-out: DIZ. The format is functional. In outline:
as §1

`O=S(=O)(Cc1nnc(CS(=O)(=O)c2c[nH]cc2S(=O)(=O)c2ccccc2)o1)Nc1ccccc1`: the “diameter of the inhibition zone (DIZ)” value in test [1], in [4], in [5], in test [6], in test [7] and in [10] was “inactive” in each case. The “diameter of the inhibition zone (DIZ)” value in test [12] and in test [13] was “inactive” throughout. For the same compound, the zone of inhibition at 100 µg/mL in test [2] was 15 mm; in test [8] it was 14 mm. Further, the zone of inhibition at 50 µg/mL in test [3] is 13 mm; in test [9] it was 12 mm. For the same compound, the result in test [11] was inactive.

Take `Cc1ccc(NS(=O)(=O)Cc2nnc(CS(=O)(=O)/C=C/S(=O)(=O)c3ccc(C)cc3)n2N)cc1`: the zone of inhibition at 50 µg/mL in [1] worked out at 15 mm; in test [3], 23 mm; in test [4] it was 19 mm; in [5] it was 22 mm; in [7] it was 25 mm; in test [9] it was 20 mm. The zone of inhibition at 100 µg/mL in [2] came out at 25 mm; in test [6], 25 mm; in test [8] it was 22 mm; in test [10], 27 mm; in test [12], 23 mm; in test [13], 17 mm. For the same compound, the result in [11] was inactive.

In the case of `Nn1c(CS(=O)(=O)Nc2ccccc2)nnc1CS(=O)(=O)C1CNN=C1S(=O)(=O)c1ccccc1` (stereo not drawn), the zone of inhibition at 50 µg/mL in test [1] amounted to 12 mm; in test [3], 15 mm; in test [4] it was 13 mm; in test [5], 14 mm; in test [7], 17 mm; in [9], 13 mm. Besides, the zone of inhibition at 100 µg/mL came to 17 mm in test [2]; 17 mm in test [6]; 15 mm in test [8]; 19 mm in test [10]; 15 mm in test [12]; 14 mm in [13]. The outcome in test [11] was inactive.

With `Nn1c(CS(=O)(=O)Nc2ccccc2)nnc1CS(=O)(=O)c1c[nH]cc1S(=O)(=O)c1ccccc1`, the zone of inhibition at 50 µg/mL in [1] was 15 mm; in [3], 20 mm; in [4] it was 18 mm; in test [5], 19 mm; in test [7], 22 mm; in test [9], 17 mm. Further, the zone of inhibition at 100 µg/mL in test [2] was 22 mm; in test [6] it was 22 mm; in test [8] it was 19 mm; in test [10], 24 mm; in test [12], 20 mm; in test [13], 16 mm. Also, the outcome in [11] was inactive.

For the compound `Cc1ccc(NS(=O)(=O)Cc2nnc(CS(=O)(=O)c3c[nH]nc3S(=O)(=O)c3ccc(C)cc3)o2)cc1`, the “diameter of the inhibition zone (DIZ)” value in [1], in test [2], in [3], in test [4], in test [5] and in test [6] was “inactive” in each case. Also, the “diameter of the inhibition zone (DIZ)” value in test [7], in test [8], in test [9], in test [10], in [12] and in [13] was “inactive” throughout. Further, the outcome in test [11] was inactive.

As for `Nn1c(CS(=O)(=O)Nc2ccc(Cl)cc2)nnc1CS(=O)(=O)C1CNN=C1S(=O)(=O)c1ccc(Cl)cc1` (stereo not drawn), the zone of inhibition at 50 µg/mL was 21 mm in [1]; 24 mm in test [3]; 28 mm in [4]; 29 mm in [5]; 28 mm in test [7]; 25 mm in test [9]. For the same compound, the zone of inhibition at 100 µg/mL stood at 27 mm in test [2]; 32 mm in test [6]; 27 mm in test [8]; 30 mm in test [10]; 30 mm in [12]; 24 mm in [13]. The outcome in [11] was inactive.

On to `O=S(=O)(/C=C/S(=O)(=O)c1ccccc1)Cc1nnc(CS(=O)(=O)Nc2ccccc2)o1`, for which the “diameter of the inhibition zone (DIZ)” value in test [1], in [4], in [5], in test [6], in [7] and in [10] was “inactive” throughout. Further, the “diameter of the inhibition zone (DIZ)” value in test [12] and in [13] was “inactive” each time. For the same compound, the zone of inhibition at 100 µg/mL came out at 14 mm in [2] and 13 mm in [8]. Further, the zone of inhibition at 50 µg/mL in test [3] worked out at 12 mm; in test [9], 10 mm. For the same compound, the outcome in test [11] was inactive.

For `Cc1ccc(NS(=O)(=O)Cc2nnc(CS(=O)(=O)c3c[nH]nc3S(=O)(=O)c3ccc(C)cc3)s2)cc1`, the zone of inhibition at 50 µg/mL was 8 mm in test [1]; 10 mm in [3]; 10 mm in [4]; 11 mm in test [5]; 13 mm in test [7]; 12 mm in test [9]. Besides, the zone of inhibition at 100 µg/mL in test [2] stood at 13 mm; in [6] it was 13 mm; in test [8], 14 mm; in test [10], 15 mm; in [12] it was 13 mm; in test [13] it was 11 mm. The result in test [11] was inactive.

In the case of `O=S(=O)(Cc1nnc(CS(=O)(=O)C2CNN=C2S(=O)(=O)c2ccccc2)s1)Nc1ccccc1` (stereo not drawn), the “diameter of the inhibition zone (DIZ)” value in test [1], in test [4], in [5], in test [6], in test [7] and in [10] was “inactive” in each case. Moreover, the “diameter of the inhibition zone (DIZ)” value in test [12] and in test [13] was “inactive” throughout. Besides, the zone of inhibition at 100 µg/mL worked out at 16 mm in [2] and 14 mm in test [8]. Also, the zone of inhibition at 50 µg/mL in [3] amounted to 14 mm; in test [9] it was 12 mm. Also, the outcome in test [11] was inactive.

For the compound `O=S(=O)(Cc1nnc(CS(=O)(=O)c2c[nH]cc2S(=O)(=O)c2ccccc2)s1)Nc1ccccc1`, the zone of inhibition at 50 µg/mL in test [1] is 14 mm; in [3], 18 mm; in test [4] it was 16 mm; in test [5], 17 mm; in [7] it was 20 mm; in test [9] it was 15 mm. For the same compound, the zone of inhibition at 100 µg/mL in [2] stood at 20 mm; in [6], 20 mm; in [8] it was 17 mm; in test [10], 22 mm; in [12] it was 18 mm; in test [13] it was 15 mm. In test [11], the outcome was inactive.

Regarding `O=S(=O)(Cc1nnc(CS(=O)(=O)c2c[nH]nc2S(=O)(=O)c2ccccc2)o1)Nc1ccccc1`, the zone of inhibition at 50 µg/mL is 10 mm in test [1]; 13 mm in test [3]; 10 mm in [4]; 12 mm in [5]; 15 mm in test [7]; 10 mm in test [9]. Also, the zone of inhibition at 100 µg/mL in test [2] came to 15 mm; in [6] it was 15 mm; in [8], 12 mm; in test [10], 17 mm; in [12] it was 13 mm; in test [13] it was 12 mm. Moreover, in [11], the result was inactive.
